The nature of experiment [1]: inhibitors of TNFa-induced NFkB p65 translocation, primary screen, imaging, HUVEC, MLSMR starter and 10KST1 sets (AID 438;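 active = inhibition above 20% together with a positive visual image hit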;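 note: compound added about 3h40 before a 20 min TNFalpha stimulation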;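 for inhibition: signal is the nuclear over cytoplasmic p65 intensity ratio per well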). To be noted: HUVEC TNFa-induced p65 nuclear translocation; cell count: measured here: nuclei count (cytotoxicity indicator), at 2.08 µM; inhibition: at 2 µM, stronger effect = higher value, 0% TNFa-plus-vehicle, 100% no-TNFa wells.
Experiment [2] can be described thus: inhibitors of mutant huntingtin aggregation, primary screen, imaging, exon1htt(103Q)mCFP cells, high-content imaging (AID 483).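 For nuclei count: percent of the per-plate median nuclei count of sample wells.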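 Note: compound exposure lasted 3 days before fixation.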 The note with it: exon1htt(103Q)mCFP cell line, aggregate imaging, at 2 µM; inhibition of aggregation: stronger effect = higher value; nuclei count: measured here: cell count, toxicity.
Experiment [3] in a line: inhibitors of E-selectin induction by TNFa, primary screen, imaging, HUVEC, immunofluorescence, MLSMR starter and 10KST1 sets (AID 487;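 active = visually confirmed hit in the image check and inhibition above 20%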;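 for inhibition: signal is fraction of cell area covered by stained E-selectin grains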;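 for nuclei count: 100% = median nuclei count of all wells on the same plate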). To be noted: HUVEC TNFalpha-induced E-selectin immunofluorescence imaging, at 2 µM; inhibition: stronger effect = higher value; nuclei count: measured here: cell number, toxicity.
Experiment [4] addresses Voltage-gated potassium channel subunit beta-2 (Rattus norvegicus) (UniProt P62483). The experiment is described as follows: KvBeta enzyme negative modulators, primary screen, biochemical, NADPH fluorescence (AID 622;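 active = fluorescence slope higher than the sample average by over 3 SD, cut at about -0.22 in these data, passing the limit was not always enough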;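 note: slope of raw intensity against log time taken from 70 to 1610 s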). The note with it: recombinant KvBeta, 4-cyanobenzaldehyde reduction, at 10 µM, stronger effect = higher value.
Experiment [5] shares this target. The experiment is described as follows: KvBeta positive modulators, primary screen, biochemical, NADPH fluorescence (AID 623;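 active = NADPH fluorescence slope more negative than the mean of all samples by about 3 SD, 99.7% confidence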;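 note: fluorescence intensity change per second fitted from 20 to 320 s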). To be noted: Recombinant KvBeta, NADPH fluorescence decrease slope, 10 min; at 10 µM; stronger effect = lower value.
For experiment [6], the target named is Muscarinic acetylcholine receptor M4 (Homo sapiens) (UniProt P08173). The experiment is described as follows: compounds altering M4/GIRK thallium flux, either direction, primary screen, M4 allosteric agonist project, cell-based, HEK293 M4/GIRK, BTC-AM (AID 625;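 active = fluorescence slope after compound addition differing from the mean of all tested samples at 99.7% confidence, mostly higher but some lower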;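 note: thallium influx through GIRK channels coupled to M4 in HEK293 cells with BTC-AM dye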). To be noted: at 10 µM, actives lie on both sides. The procedure, abridged:
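Assay system: HEK293 cells with M4 receptor and GIRK channels / Controls: carbachol and DMSO controls / Schedule: 1 h dye loading, 2 min kinetic read / Technique: kinetic fluorescence with BTC-AM dye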

A short description of experiment [7]: inhibitors of Sendai virus-induced IRF3 signaling, primary screen, TLR/RLR signaling modifier project, cell-based, Sendai virus stimulus, luciferase, 10K MLSCN set (AID 602276;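 active = inhibition at or above 50% at 10 µM; inactive = inhibition below 50%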;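 note: firefly luciferase from ISG56 promoter only with Renilla not read in this screen; 0% = Sendai virus plus DMSO and 100% = medium plus DMSO without virus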). The note with it: HEK293 RL24 IRF3 luciferase reporter, at 10 µM, stronger effect = higher value.
Experiment [8] is described as follows: inhibitors of poly I:C-induced TLR3 signaling, primary screen, cell-based, poly I:C stimulus, luciferase, 10K MLSCN set (AID 602277;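 active = inhibition of the reporter signal at or above 50%; inactive = inhibition below 50%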). To be noted: HEK293-TLR3 RL24 IRF3 luciferase reporter, at 10 µM, stronger effect = higher value.

The values that follow come from PubChem BioAssay.

Active and inactive are the calls of the source.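 Rule for the calls, unless noted: active = visual image review flags a hit and inhibition of aggregation exceeds 20%; inconclusive = visual hit but inhibition at or below 20%; inactive = no hit on visual image review.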

Voltage-gated potassium channel subunit beta-2 (Rattus norvegicus), sequence (P62483 whole entry, looked up): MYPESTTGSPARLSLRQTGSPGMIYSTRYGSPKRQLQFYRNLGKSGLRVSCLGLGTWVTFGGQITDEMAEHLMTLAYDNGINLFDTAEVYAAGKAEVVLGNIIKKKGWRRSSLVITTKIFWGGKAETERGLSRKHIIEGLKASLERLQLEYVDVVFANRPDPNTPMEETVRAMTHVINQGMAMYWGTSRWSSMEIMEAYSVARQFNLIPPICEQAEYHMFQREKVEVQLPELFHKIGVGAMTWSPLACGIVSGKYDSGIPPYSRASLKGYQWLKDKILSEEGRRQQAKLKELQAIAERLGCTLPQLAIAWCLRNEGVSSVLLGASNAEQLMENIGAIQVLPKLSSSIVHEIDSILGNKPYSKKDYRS
Muscarinic acetylcholine receptor M4 (Homo sapiens), sequence (P08173 whole entry, looked up): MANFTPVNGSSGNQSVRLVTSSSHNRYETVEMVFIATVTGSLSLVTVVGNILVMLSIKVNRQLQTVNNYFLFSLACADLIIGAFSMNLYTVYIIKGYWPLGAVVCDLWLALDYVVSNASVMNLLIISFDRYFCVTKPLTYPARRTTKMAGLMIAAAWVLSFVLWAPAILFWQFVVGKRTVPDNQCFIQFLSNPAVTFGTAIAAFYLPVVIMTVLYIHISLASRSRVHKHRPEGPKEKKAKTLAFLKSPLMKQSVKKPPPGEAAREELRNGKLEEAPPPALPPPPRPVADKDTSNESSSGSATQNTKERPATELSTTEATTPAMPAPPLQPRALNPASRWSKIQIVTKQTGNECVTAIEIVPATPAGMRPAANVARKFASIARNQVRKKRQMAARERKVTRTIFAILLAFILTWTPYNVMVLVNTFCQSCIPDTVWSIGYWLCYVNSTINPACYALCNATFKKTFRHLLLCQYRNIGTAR

For the compound `C=CCOc1cccc(C2/C(=C(\O)c3ccc(F)cc3)C(=O)C(=O)N2CCN(C)C)c1` (centres undefined), in experiment [1], the cell count worked out at 699. Moreover, the inhibition in experiment [1] was -12.1% (inactive); in experiment [3], 33.3% (inactive); in experiment [7], 8.26% (inactive); in experiment [8], 15.2% (inactive). Further, in experiment [2], the inhibition of aggregation is 20.1% (inactive). Further, the nuclei count in experiment [2] came out at 82.8%; in experiment [3], 99.1%. Also, the fluorescence slope in experiment [4] is -0.493 (inactive); in experiment [6] it was 0.00287 (inactive). Besides, the NADPH fluorescence slope in experiment [5] was -0.000177 (inactive).

With `CCOC(=O)N1CCN(C(=O)Nc2ccc(Cl)cc2)CC1`, the cell count in experiment [1] worked out at 356. Also, the inhibition in experiment [1] is -3.2% (inactive); in experiment [3], 21.3% (inactive); in experiment [7], 10.8% (inactive); in experiment [8], 3.42% (inactive). The inhibition of aggregation in experiment [2] was 10.6% (inactive). Further, the nuclei count in experiment [2] was 99.4%; in experiment [3] it was 103%. In addition, the fluorescence slope in experiment [4] was -0.462 (inactive); in experiment [6], 0.00495 (inactive). In experiment [5], the NADPH fluorescence slope was -4.1e-05 (inactive).

As to `C=CCOC(=O)C(C#N)c1nc2ccccc2nc1N1CCN(Cc2ccccc2)CC1` (centres undefined), the cell count in experiment [1] turned out to be 469. Further, the inhibition in experiment [1] was -5.7% (inactive); in experiment [3] it was -69.4% (inactive); in experiment [7], 10.9% (inactive); in experiment [8], 18.7% (inactive). The inhibition of aggregation in experiment [2] was -12.3% (inactive). Further, the nuclei count worked out at 94.6% in experiment [2] and 181% in experiment [3]. In addition, the fluorescence slope in experiment [4] is -0.402 (inactive); in experiment [6], 0.0023 (inactive). In addition, the NADPH fluorescence slope in experiment [5] is 6.8e-05 (inactive).

For `CCCCOC(=O)Cn1c(=N)n(CCN2CCOCC2)c2ccccc21`, the cell count in experiment [1] was 488. Further, the inhibition in experiment [1] was 4% (inactive); in experiment [3] it was -46.3% (inactive); in experiment [7] it was 8.18% (inactive); in experiment [8], 17.7% (inactive). Besides, in experiment [2], the inhibition of aggregation is 7.9% (inactive). In addition, the nuclei count in experiment [2] was 91.9%; in experiment [3], 84.8%. The fluorescence slope in experiment [4] is -0.354 (inactive); in experiment [6], 0.00576 (inactive). In addition, the NADPH fluorescence slope in experiment [5] was -6.5e-05 (inactive).

With `CN(Cc1cccs1)c1ncnc2sccc12`, in experiment [1], the cell count is 549. In addition, the inhibition in experiment [1] is -11.6% (inactive); in experiment [3], -38.6% (inactive); in experiment [7], 7.29% (inactive); in experiment [8] it was -37.9% (inactive). Also, the inhibition of aggregation in experiment [2] is -28.3% (inactive). Further, the nuclei count in experiment [2] stood at 101%; in experiment [3], 147%. Besides, the fluorescence slope is -0.456 (inactive) in experiment [4] and 0.00479 (inactive) in experiment [6]. In experiment [5], the NADPH fluorescence slope is 2.8e-05 (inactive).

Turning to `Cc1cc(C)c2nc(N)sc2c1`, the cell count in experiment [1] turned out to be 615. Moreover, the inhibition is 6.3% (inactive) in experiment [1], 16% (inactive) in experiment [3], -28.1% (inactive) in experiment [7] and -46.7% (inactive) in experiment [8]. In experiment [2], the inhibition of aggregation is 31.1% (inactive). Moreover, the nuclei count in experiment [2] was 67.2%; in experiment [3], 107%. The fluorescence slope in experiment [4] was -0.281 (inactive); in experiment [6], 0.00618 (inactive). For the same compound, the NADPH fluorescence slope in experiment [5] was -1.5e-05 (inactive).

Take `CCN1CCN(c2nc(-c3cccnc3)nc3ccccc23)CC1`: the cell count in experiment [1] stood at 598. The inhibition is 11.2% (inactive) in experiment [1], -58.2% (inactive) in experiment [3], 12.9% (inactive) in experiment [7] and 37.7% (inactive) in experiment [8]. Also, the inhibition of aggregation in experiment [2] is -11.6% (inactive). In addition, the nuclei count in experiment [2] amounted to 94.7%; in experiment [3], 103%. In addition, the fluorescence slope was -0.468 (inactive) in experiment [4] and 0.00671 (inactive) in experiment [6]. For the same compound, the NADPH fluorescence slope in experiment [5] was 2.1e-05 (inactive).

Turning to `Cc1ccc(CNC(=O)C2CCCN(S(=O)(=O)c3cccnc3)C2)cc1` (centres undefined), the cell count in experiment [1] came out at 313. In addition, the inhibition in experiment [1] is -3.9% (inactive); in experiment [3], -250% (inactive); in experiment [7], -3.78% (inactive); in experiment [8], -7.01% (inactive). The inhibition of aggregation in experiment [2] was -2.8% (inactive). Moreover, the nuclei count was determined as 89.2% in experiment [2] and 88.5% in experiment [3]. For the same compound, the fluorescence slope is -0.573 (inactive) in experiment [4] and 0.00508 (inactive) in experiment [6]. Moreover, in experiment [5], the NADPH fluorescence slope is 2.7e-05 (inactive).

Turning to `Cc1ccc2c(c1C)NC(C)CC2C` (centres undefined), in experiment [1], the cell count was determined as 553. Besides, the inhibition is 9.8% (inactive) in experiment [1], 35.5% (inactive) in experiment [3], 11.1% (inactive) in experiment [7] and 13.6% (inactive) in experiment [8]. Also, the inhibition of aggregation in experiment [2] was 5.9% (inactive). Besides, the values for the nuclei count in experiment [2] and in experiment [3] were 101% and 100%, respectively. In addition, the fluorescence slope in experiment [4] was -0.604 (inactive); in experiment [6] it was 0.0052 (inactive). In addition, the NADPH fluorescence slope in experiment [5] was -2.8e-05 (inactive).

As to `COCCN1C(=O)C(=O)/C(=C(/O)c2cccc(S(=O)(=O)N(C)C)c2)C12C(=O)N(C)c1ccccc12` (centres undefined), the cell count in experiment [1] is 584. The inhibition in experiment [1] was -22.3% (inactive); in experiment [3], -76.4% (inactive); in experiment [7], 8.34% (inactive); in experiment [8] it was 33.7% (inactive). In addition, the inhibition of aggregation in experiment [2] is 5.4% (inactive). Also, the nuclei count came out at 115% in experiment [2] and 107% in experiment [3]. Moreover, the figures for the fluorescence slope in experiment [4] and in experiment [6] were -0.483 (inactive) and 0.00617 (inactive), respectively. For the same compound, the NADPH fluorescence slope in experiment [5] is -5e-05 (inactive).

Regarding `COc1ccc(Cl)cc1NC(=O)COc1cccc(-n2cnnn2)c1`, the cell count in experiment [1] came out at 371. Besides, the inhibition in experiment [1] was 1.2% (inactive); in experiment [3], 10.9% (inactive); in experiment [7] it was 6.87% (inactive); in experiment [8], -12.1% (inactive). For the same compound, the inhibition of aggregation in experiment [2] is 5.6% (inactive). For the same compound, the nuclei count in experiment [2] came to 102%; in experiment [3], 112%. In addition, the fluorescence slope was -0.528 (inactive) in experiment [4] and 0.00451 (inactive) in experiment [6]. For the same compound, the NADPH fluorescence slope in experiment [5] is -1.9e-05 (inactive).

For `Cc1ccc2nc(SC(C)C(=O)N3CCCC3)[nH]c2c1` (centres undefined), in experiment [1], the cell count stood at 467. The inhibition in experiment [1] was 0% (inactive); in experiment [3], -59.3% (inactive); in experiment [7], -21.2% (inactive); in experiment [8], -39.7% (inactive). Also, in experiment [2], the inhibition of aggregation is 9.4% (inactive). In addition, the nuclei count came out at 75.7% in experiment [2] and 112% in experiment [3]. For the same compound, the fluorescence slope in experiment [4] is -0.478 (inactive); in experiment [6] it was 0.00661 (inactive). In addition, the NADPH fluorescence slope in experiment [5] was 6e-05 (inactive).

Take `O=c1c(-c2ccc(F)cc2)coc2c3c(ccc12)OCCO3`: in experiment [1], the cell count was 337. For the same compound, the inhibition in experiment [1] was 0.7% (inactive); in experiment [3], -65.5% (inactive); in experiment [7], -29.6% (inactive); in experiment [8], -86.4% (inactive). Also, in experiment [2], the inhibition of aggregation is 14.4% (inactive). Further, the nuclei count in experiment [2] was found to be 131%; in experiment [3], 124%. In addition, the fluorescence slope is -0.501 (inactive) in experiment [4] and 0.00582 (inactive) in experiment [6]. Further, in experiment [5], the NADPH fluorescence slope is -0.000205 (inactive).

In the case of `Cc1ccc(C2N(c3ccc(Cl)c(Cl)c3)C(=O)C3CCCN32)o1` (centres undefined), the cell count in experiment [1] was determined as 495. Further, the inhibition in experiment [1] was -1.5% (inactive); in experiment [3], -11.2% (inactive); in experiment [7], 16.9% (inactive); in experiment [8], 18.1% (inactive). For the same compound, the inhibition of aggregation in experiment [2] is 7.9% (inactive). Besides, the nuclei count in experiment [2] is 98.2%; in experiment [3], 97%. Besides, the fluorescence slope in experiment [4] is -0.561 (inactive); in experiment [6], 0.0047 (inactive). In addition, in experiment [5], the NADPH fluorescence slope was -2e-05 (inactive).

A word on the inhibition: it is the change of the read-out against control, counted positive when it falls.
